Experimental data: ChEMBL document CHEMBL1139546, “Radiosynthesis and evaluation of [11C]-(+)-4-propyl-3,4,4a,5,6,10b-hexahydro-2H-naphtho[1,2-b][1,4]oxazin-9-ol as a potential radiotracer for in vivo imaging of the dopamine D2 high-affinity state with positron emission tomography” (2005)

Tests used:
[1] = molecular target: T1, Dopamine receptor D2 and D3 (Rattus norvegicus) (UniProt P19020+P61169); conditions: Brain, at 0.04 mg/kg
[2] = molecular target: Adrenergic receptor alpha-2 (Rattus norvegicus) (UniProt P22086+P19328+P22909); conditions: Brain, at 1 mg/kg
Chain of Adrenergic receptor alpha-2 (Rattus norvegicus) (P19328 whole entry, looked up, one chain of several): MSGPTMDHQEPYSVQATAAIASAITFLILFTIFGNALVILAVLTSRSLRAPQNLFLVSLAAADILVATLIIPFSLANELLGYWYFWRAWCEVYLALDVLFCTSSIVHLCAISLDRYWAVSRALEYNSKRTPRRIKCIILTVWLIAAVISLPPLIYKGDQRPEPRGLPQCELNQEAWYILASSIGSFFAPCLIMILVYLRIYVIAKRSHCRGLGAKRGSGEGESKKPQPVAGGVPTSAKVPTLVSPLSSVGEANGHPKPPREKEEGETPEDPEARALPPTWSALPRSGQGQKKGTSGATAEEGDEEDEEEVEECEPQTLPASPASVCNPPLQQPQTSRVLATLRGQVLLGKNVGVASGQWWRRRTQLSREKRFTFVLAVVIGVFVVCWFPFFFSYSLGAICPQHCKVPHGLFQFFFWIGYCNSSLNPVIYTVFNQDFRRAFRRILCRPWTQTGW
Chain of Adrenergic receptor alpha-2 (Rattus norvegicus) (P22086 whole entry, looked up, one chain of several): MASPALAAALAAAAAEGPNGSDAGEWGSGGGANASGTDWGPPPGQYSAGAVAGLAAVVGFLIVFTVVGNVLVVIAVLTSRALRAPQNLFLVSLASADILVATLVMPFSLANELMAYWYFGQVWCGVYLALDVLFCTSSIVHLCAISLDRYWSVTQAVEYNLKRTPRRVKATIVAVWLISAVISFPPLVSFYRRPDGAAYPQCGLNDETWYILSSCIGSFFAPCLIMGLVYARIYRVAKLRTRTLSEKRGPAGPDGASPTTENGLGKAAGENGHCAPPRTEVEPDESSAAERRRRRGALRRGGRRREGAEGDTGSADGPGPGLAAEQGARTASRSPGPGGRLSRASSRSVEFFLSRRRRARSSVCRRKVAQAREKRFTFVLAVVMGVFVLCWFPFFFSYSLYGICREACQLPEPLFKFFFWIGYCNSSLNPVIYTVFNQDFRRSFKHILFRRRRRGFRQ

[3] = molecular target: Sodium-dependent dopamine transporter (Rattus norvegicus) (UniProt P23977); conditions: Brain, at 2 mg/kg
Chain of Sodium-dependent dopamine transporter (Rattus norvegicus) (P23977 whole entry): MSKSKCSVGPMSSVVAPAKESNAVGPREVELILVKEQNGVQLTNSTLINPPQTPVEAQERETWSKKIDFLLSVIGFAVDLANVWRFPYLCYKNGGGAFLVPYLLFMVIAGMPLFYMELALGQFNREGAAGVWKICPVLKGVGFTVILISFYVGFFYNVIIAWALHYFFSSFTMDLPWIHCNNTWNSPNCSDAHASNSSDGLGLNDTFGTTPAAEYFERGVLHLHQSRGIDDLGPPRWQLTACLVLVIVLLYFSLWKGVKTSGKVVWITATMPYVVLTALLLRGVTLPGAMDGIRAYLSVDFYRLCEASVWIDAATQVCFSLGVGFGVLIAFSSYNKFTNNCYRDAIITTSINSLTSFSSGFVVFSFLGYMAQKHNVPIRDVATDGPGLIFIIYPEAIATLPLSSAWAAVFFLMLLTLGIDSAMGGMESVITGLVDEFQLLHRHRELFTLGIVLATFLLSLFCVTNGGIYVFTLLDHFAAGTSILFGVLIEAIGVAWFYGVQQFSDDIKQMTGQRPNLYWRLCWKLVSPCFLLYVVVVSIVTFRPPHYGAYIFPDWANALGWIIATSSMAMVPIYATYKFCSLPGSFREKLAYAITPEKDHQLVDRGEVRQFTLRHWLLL

[4] = molecular target: Tyrosine 3-monooxygenase (Rattus norvegicus) (UniProt P04177); conditions: Brain, at 250 mg/kg
Chain of Tyrosine 3-monooxygenase (Rattus norvegicus) (P04177 whole entry): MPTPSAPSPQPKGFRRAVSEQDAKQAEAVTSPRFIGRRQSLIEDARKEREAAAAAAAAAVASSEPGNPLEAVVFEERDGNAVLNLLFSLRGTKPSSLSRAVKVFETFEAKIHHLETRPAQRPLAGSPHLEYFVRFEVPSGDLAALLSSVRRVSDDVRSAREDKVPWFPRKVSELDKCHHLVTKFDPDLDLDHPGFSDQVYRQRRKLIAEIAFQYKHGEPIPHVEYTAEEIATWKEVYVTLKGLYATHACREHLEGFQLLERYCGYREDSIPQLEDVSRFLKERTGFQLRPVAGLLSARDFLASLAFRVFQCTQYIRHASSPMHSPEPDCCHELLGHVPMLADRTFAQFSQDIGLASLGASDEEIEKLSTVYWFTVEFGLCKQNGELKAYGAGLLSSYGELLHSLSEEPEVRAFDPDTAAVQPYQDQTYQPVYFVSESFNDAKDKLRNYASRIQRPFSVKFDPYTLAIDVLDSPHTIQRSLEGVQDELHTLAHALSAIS

Rattus norvegicus [5] = assay: Effect on compound specific binding to dopamine release in rat brain upon pre-treatment with 4 mg/kg amphetamine; type: functional
Summary of the method: (§1)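 Male Sprague-Dawley rats (230-280 g), groups of 4-5, given the challenge agent in saline (1 mL/kg, iv unless otherwise stated) 25-30 min before tail-vein [11C] tracer, 25-30 MBq (1-2 nmol) in buffered saline. A saline control group was run each time. Killed 60 min post-injection. Striatum and cerebellum counted by gamma counter. Specific binding = (%ID/g striatum − %ID/g cerebellum)/%ID/g cerebellum.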

Rattus norvegicus [6] = assay: Effect on compound specific binding to rat brain upon pre-treatment with 2 mg/kg reserpine; type: functional
Summary of the method: (§2)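 Male Sprague-Dawley rats, four groups of five: reserpine (2 mg/kg sc) 24 h before tracer then AMPT (250 mg/kg ip) 1 h before; reserpine then saline; saline then AMPT; saline twice as controls. Tracer given iv via tail vein. Killed 60 min post-injection. Striatal and cerebellar %ID/g counted. Specific binding ratio = (striatum − cerebellum)/cerebellum.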

[7] = molecular target: Sodium-dependent dopamine transporter (Rattus norvegicus) (UniProt P23977); conditions: Brain, at 0.5 mg/kg
Rattus norvegicus [8] = assay: Effect on compound specific binding to dopamine release in rat brain upon pre-treatment with 0.5 mg/kg amphetamine; type: functional
Summary of the method: as §1

[9] = molecular target: Sigma non-opioid intracellular receptor 1 (Rattus norvegicus) (UniProt Q9R0C9); conditions: Brain, at 1 mg/kg
Chain of Sigma non-opioid intracellular receptor 1 (Rattus norvegicus) (Q9R0C9 whole entry): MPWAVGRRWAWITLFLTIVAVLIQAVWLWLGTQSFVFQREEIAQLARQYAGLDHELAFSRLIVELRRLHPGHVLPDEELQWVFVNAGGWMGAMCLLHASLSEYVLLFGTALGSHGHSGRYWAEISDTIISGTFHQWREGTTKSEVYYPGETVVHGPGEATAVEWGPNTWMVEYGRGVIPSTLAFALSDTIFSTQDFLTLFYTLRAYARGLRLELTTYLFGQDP

[10] = molecular target: T2, Alpha-2A adrenergic receptor (Rattus norvegicus) (UniProt P22909); conditions: Brain, at 2 mg/kg
T2 sequence (whole entry): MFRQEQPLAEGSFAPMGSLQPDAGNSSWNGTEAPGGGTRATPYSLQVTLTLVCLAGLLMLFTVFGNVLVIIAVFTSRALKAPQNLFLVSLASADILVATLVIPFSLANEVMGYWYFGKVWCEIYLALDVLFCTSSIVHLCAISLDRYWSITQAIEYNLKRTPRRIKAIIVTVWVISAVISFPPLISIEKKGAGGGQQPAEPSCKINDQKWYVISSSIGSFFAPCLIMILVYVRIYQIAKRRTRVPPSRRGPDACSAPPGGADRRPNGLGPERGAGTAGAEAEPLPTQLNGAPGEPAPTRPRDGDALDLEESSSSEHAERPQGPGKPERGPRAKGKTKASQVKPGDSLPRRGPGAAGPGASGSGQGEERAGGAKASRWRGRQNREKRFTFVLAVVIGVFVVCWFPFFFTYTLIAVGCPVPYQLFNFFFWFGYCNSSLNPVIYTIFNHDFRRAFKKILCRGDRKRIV

Rattus norvegicus [11] = assay: Effect on compound specific binding to dopamine release in rat brain upon pre-treatment with 0.25 mg/kg amphetamine; type: functional
Summary of the method: as §1

[12] = molecular target: T1, Dopamine receptor D2 and D3 (Rattus norvegicus); conditions: Brain, at 0.2 mg/kg
[13] = molecular target: Sodium-dependent dopamine transporter (Rattus norvegicus) (UniProt P23977); conditions: Brain, at 1 mg/kg
[14] = molecular target: T3, 5-hydroxytryptamine receptor 1A (Rattus norvegicus) (UniProt P19327); conditions: Brain, at 1 mg/kg
T3 sequence (whole entry): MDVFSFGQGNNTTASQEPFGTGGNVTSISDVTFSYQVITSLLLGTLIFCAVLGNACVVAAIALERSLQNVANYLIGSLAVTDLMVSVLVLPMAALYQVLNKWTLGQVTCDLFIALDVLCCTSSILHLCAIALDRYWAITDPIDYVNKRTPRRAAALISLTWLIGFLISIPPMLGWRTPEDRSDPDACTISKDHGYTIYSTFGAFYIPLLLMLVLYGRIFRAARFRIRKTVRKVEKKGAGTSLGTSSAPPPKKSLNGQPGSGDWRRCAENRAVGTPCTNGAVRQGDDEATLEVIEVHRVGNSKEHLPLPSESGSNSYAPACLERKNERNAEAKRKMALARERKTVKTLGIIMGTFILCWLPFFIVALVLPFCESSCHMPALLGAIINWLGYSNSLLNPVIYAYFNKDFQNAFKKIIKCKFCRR

[15] = molecular target: T1, Dopamine receptor D2 and D3 (Rattus norvegicus); conditions: Brain, at 1 mg/kg
Rattus norvegicus [16] = assay: Effect on compound specific binding to dopamine release in rat brain upon pre-treatment with 0.1 mg/kg amphetamine; type: functional
Summary of the method: as §1

[17] = molecular target: Sodium-dependent dopamine transporter (Rattus norvegicus) (UniProt P23977); conditions: Brain, at 10 mg/kg
[18] = Percent change in rat brain dopamine D2/sigma receptor binding after in rat brain after 0.2 mg/kg haloperidol treatment; type: functional
Summary of the method: as §1

Rattus norvegicus [19] = assay: Effect on compound specific binding to rat brain upon pre-treatment with 2 mg/kg reserpine and 250 mg/kg AMPT; type: functional
Summary of the method: as §2

Rattus norvegicus [20] = assay: Effect on compound specific binding to dopamine release in rat brain upon pre-treatment with 1 mg/kg amphetamine; type: functional
Summary of the method: as §1

[21] = molecular target: Sodium-dependent dopamine transporter (Rattus norvegicus) (UniProt P23977); conditions: Brain, at 5 mg/kg
[22] = Percent change in rat brain dopamine D2/sigma receptor binding after in rat brain after 1 mg/kg haloperidol treatment; type: functional
Summary of the method: as §1

[23] = molecular target: T1, Dopamine receptor D2 and D3 (Rattus norvegicus); conditions: Brain, at 0.01 mg/kg
[24] = molecular target: D(1A) dopamine receptor (Rattus norvegicus) (UniProt P18901); conditions: Brain, at 1 mg/kg
Chain of D(1A) dopamine receptor (Rattus norvegicus) (P18901 whole entry): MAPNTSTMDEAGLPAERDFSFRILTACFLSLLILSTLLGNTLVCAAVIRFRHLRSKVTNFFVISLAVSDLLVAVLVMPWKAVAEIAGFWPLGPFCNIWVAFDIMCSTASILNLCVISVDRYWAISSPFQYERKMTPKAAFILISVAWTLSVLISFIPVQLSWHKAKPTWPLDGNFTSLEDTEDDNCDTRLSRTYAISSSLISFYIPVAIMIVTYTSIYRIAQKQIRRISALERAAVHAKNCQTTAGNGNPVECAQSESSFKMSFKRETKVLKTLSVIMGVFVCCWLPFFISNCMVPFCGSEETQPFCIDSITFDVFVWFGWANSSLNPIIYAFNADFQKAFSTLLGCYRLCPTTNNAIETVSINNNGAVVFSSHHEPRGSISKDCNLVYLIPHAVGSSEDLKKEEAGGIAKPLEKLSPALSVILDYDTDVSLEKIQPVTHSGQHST

[25] = molecular target: T2, Alpha-2A adrenergic receptor (Rattus norvegicus); conditions: Brain, at 0.1 mg/kg
Rattus norvegicus [26] = assay: Effect on compound specific binding to dopamine release in rat brain upon pre-treatment with 2 mg/kg amphetamine; type: functional
Summary of the method: as §1

T1 sequence (P19020 whole entry, looked up): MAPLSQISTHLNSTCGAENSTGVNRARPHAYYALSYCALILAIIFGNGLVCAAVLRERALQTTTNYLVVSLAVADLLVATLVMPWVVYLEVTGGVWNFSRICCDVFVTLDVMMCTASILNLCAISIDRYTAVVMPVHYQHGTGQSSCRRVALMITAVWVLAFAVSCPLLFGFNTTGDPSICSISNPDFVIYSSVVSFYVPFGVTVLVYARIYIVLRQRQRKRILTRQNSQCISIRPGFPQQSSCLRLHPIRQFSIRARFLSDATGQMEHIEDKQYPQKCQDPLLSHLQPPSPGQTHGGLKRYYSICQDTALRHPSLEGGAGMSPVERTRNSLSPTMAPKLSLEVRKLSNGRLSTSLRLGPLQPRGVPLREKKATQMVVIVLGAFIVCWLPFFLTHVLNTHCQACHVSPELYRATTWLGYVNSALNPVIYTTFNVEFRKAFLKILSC
T1 sequence (P61169 whole entry, looked up): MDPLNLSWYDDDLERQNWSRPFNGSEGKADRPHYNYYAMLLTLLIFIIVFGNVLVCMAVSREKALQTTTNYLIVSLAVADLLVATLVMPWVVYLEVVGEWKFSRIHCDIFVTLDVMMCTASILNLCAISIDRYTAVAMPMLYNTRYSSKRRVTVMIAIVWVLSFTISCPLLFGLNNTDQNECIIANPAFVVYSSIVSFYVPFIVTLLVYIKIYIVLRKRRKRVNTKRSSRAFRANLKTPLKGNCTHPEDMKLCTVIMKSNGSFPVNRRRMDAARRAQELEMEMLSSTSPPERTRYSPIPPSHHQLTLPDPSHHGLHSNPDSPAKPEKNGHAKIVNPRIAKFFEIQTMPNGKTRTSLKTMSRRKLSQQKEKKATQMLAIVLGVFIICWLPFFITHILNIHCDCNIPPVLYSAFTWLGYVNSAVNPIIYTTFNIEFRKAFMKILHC

**Q.** With `CCCN1CCO[C@@H]2c3cc(O)ccc3CC[C@H]21` [NAXAGOLIDE] as the compound, how does the Change [1] read?
**A.** -39%

**Q.** And the Change [2]?
**A.** 30%

**Q.** What about the Change [3] of the same compound?
**A.** -57%

**Q.** What about the Change [4] of the same compound?
**A.** 31%

**Q.** What about the Change (Rattus norvegicus [5]) of the same compound?
**A.** -38%

**Q.** And the Change (Rattus norvegicus [6])?
**A.** 30%

**Q.** And the Change [7]?
**A.** -43%

**Q.** What about the Change (Rattus norvegicus [8]) of the same compound?
**A.** -19%

**Q.** And the Change [9]?
**A.** 22%

**Q.** And the Change [10]?
**A.** 13%

**Q.** And the Change (Rattus norvegicus [11])?
**A.** -1%

**Q.** And the Change [12]?
**A.** -80%

**Q.** And the Change [13]?
**A.** -42%

**Q.** What about the Change [14] of the same compound?
**A.** -14%

**Q.** And the Change [15]?
**A.** -93%

**Q.** What about the Change (Rattus norvegicus [16]) of the same compound?
**A.** -2%

**Q.** And the Change [17]?
**A.** -73%

**Q.** And the Change [18]?
**A.** -91%

**Q.** And the Change (Rattus norvegicus [19])?
**A.** 34%

**Q.** And the Change (Rattus norvegicus [20])?
**A.** -17%

**Q.** What about the Change [21] of the same compound?
**A.** -57%

**Q.** What about the Change [22] of the same compound?
**A.** -95%

**Q.** And the Change [23]?
**A.** -22%

**Q.** What about the Change [24] of the same compound?
**A.** 11%

**Q.** What about the Change [25] of the same compound?
**A.** 10%

**Q.** What about the Change (Rattus norvegicus [26]) of the same compound?
**A.** -30%
